According to ChEMBL document CHEMBL1147330, “Cytotoxic and antimalarial bisbenzylisoquinoline alkaloids from Cyclea barbata” (1993):
Converted amounts (≈) assume the structure as drawn.

Legend:
Type in all cases: functional
[1] = system: Plasmodium falciparum; experiment: Antimalarial activity against chloroquine-sensitive Plasmodium falciparum D6 infected type A+ human erythrocytes by [3H]hypoxanthine uptake; details: read-out: ED50 (the source's name)
How it was run: (§1)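 P. falciparum (chloroquine-sensitive D-6, chloroquine-resistant W-2) in type A+ human erythrocytes, 6% hematocrit, RPMI-1640 with 32 mM NaHCO3, 25 mM HEPES, 10% heat-inactivated A+ human plasma; 5% O2/5% CO2/90% N2, 37°. Test compounds in duplicate at 125,000–3 ng/ml; quinine control 250–0.3 ng/ml. ED50 = 50% inhibition of parasite [3H]hypoxanthine incorporation vs zero-drug controls, by non-linear regression.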

[2] = Cytotoxicity against human multidrug-resistant KBV1 cells; details: KB-V1, read-out: ED50 (the source's name)
[3] = Cytotoxicity against human multidrug-sensitive KB3 cells; details: read-out: ED50 (the source's name)
[4] = system: Plasmodium falciparum; experiment: Antimalarial activity against chloroquine-resistant Plasmodium falciparum W2 infected type A+ human erythrocytes by [3H]hypoxanthine uptake; details: read-out: ED50 (the source's name); how it was run: as §1
[5] = system: P388; experiment: Cytotoxicity against mouse P388 cells; details: read-out: ED50 (the source's name)

SMILES | EC50 [1] [µg/mL] | EC50 [2] [µg/mL] | EC50 [3] [µg/mL] | EC50 [4] [µg/mL] | EC50 [5] [µg/mL]
COc1ccc2cc1Oc1ccc(cc1)C[C@H]1c3cc(c(OC)cc3CCN1C)Oc1c(O)c(OC)cc3c1[C@@H](C2)N(C)CC3 | 0.0651 (≈ 0.107 µM) | 11 (≈ 18.1 µM) | 3.4 (≈ 5.59 µM) | 0.078 (≈ 0.128 µM) | 0.36 (≈ 0.591 µM)
COc1ccc2cc1Oc1ccc(cc1)C[C@H]1c3c(cc(OC)c(O)c3Oc3cc4c(cc3OC)CCN(C)[C@H]4C2)CCN1C | 0.029 (≈ 0.0476 µM) | 4.4 (≈ 7.23 µM) | 2.2 (≈ 3.61 µM) | 0.0406 (≈ 0.0667 µM) | 0.57 (≈ 0.936 µM)
COc1ccc2cc1Oc1ccc(cc1)C[C@@H]1c3cc(c(OC)cc3CCN1C)Oc1c(O)c(OC)cc3c1[C@@H](C2)N(C)CC3 | 0.0527 (≈ 0.0866 µM) | 11 (≈ 18.1 µM) | 9.8 (≈ 16.1 µM) | 0.164 (≈ 0.269 µM) | 0.25 (≈ 0.411 µM)
COc1ccc2cc1Oc1ccc(cc1)C[C@H]1c3cc(c(OC)cc3CCN1C)Oc1c(OC)c(OC)cc3c1[C@H](C2)N(C)CC3 [FANCHININ] | 0.179 (≈ 0.287 µM) | 3.7 (≈ 5.94 µM) | 2.1 (≈ 3.37 µM) | 0.16 (≈ 0.257 µM) | 0.4 (≈ 0.642 µM)
COc1ccc2cc1Oc1ccc(cc1)C[C@H]1c3c(cc(OC)c(O)c3Oc3cc4c(cc3OC)CCN(C)[C@@H]4C2)CCN1C [HOMOAROMOLINE] | 0.232 (≈ 0.381 µM) | 15 (≈ 24.6 µM) | 3.6 (≈ 5.91 µM) | 0.451 (≈ 0.741 µM) | 0.31 (≈ 0.509 µM)
C=C[C@H]1CN2CC[C@H]1C[C@H]2[C@H](O)c1ccnc2ccc(OC)cc12 [QUININE] | 0.0076 (≈ 0.0234 µM) | > 20 | > 20 | 0.0308 (≈ 0.0949 µM) | > 5
